Measurements reported in the EternaBench riboswitch data.

System: MS2 coat protein
Assay: apparent Kd, MS2 coat protein; higher = weaker binding; RNA-MaP array; FMN 200 µM where present
Method in brief: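 Each design was made on Illumina sequencing-chip clusters by stalled E. coli RNA polymerase and titrated with SNAP-549-labelled MS2 coat protein from 0.7 or 1.5 nM, doubling to 3 µM, in the absence and then the presence of constant ligand. The buffer was 100 mM Tris-HCl pH 7.5, 80 mM KCl, 4 mM MgCl2, BSA, DTT, yeast tRNA and Tween-20. The apparent Kd is the median of filtered per-cluster fits of binding curves, with green signal normalised to red-channel RNA signal and control-cluster median Fmax.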

[1] = designed as: OFF switch for flavin mononucleotide, no ligand
[2] = ligand present: flavin mononucleotide, designed as: OFF switch for flavin mononucleotide
[3] = designed as: ON switch for flavin mononucleotide, no ligand
[4] = ligand present: flavin mononucleotide, designed as: ON switch for flavin mononucleotide

Sequence | apparent Kd [1] | apparent Kd [2] | apparent Kd [3] | apparent Kd [4]
UGUCGGAGCAGAGGAUAUUACAUGAGGAUCACCCAUGUAUGAACCAAUAGCUGGAAACAGCAAUGUAAGAAGGCUGCUCGGACA | 0.0126 µM | 0.187 µM |  | 
UUAUUAUAUGUAGGAUAUGCAUAUUAUUAUUAUGCAGAAGGACAUGAGGAUCACCCAUGUAUGUUGUUAUUAUAUAUUAUAUAU | 0.0252 µM | 0.0345 µM |  | 
GGAGCCGGCACUGAGGAUAUUCAUAUUAAAACAUGAGGAUCACCCAUGUAGGCCAGAAGGCCUUGGGAGAAGGCAGGUCGGCCCG |  |  | 0.381 µM | 0.0284 µM
UUAUAUAGUGUGAGGAUAUGCUGGUCCUUGGAUCAGCAGAAGGCACAUGAGGAUCACCCAUGUAGUUAAAUUUA | 0.0344 µM | 0.134 µM |  | 
UUCAAAUUCGUAGGAUAUGUAUAUAUUUUCUACAUGAGGAUCACCCAUGUUACCAUUUUUUAUUGACAGAAGGACGUAAUCUAA |  |  | 0.0346 µM | 0.0138 µM
AGAUCACAUGAGGAUCACCCAUGUGAGGAUAUAGAUUCAAGAGCUUCGGCUCUAAAGUCUAGAAGGCGCUAUGA | 0.0251 µM | 0.0256 µM |  | 
GAUACACAUGAGGAUCACCCAUGUUAGGAUAUUAGCGGGAAAGCUGUCAGACAGUCGAUGAGAAGGAACAGGAG | 0.0325 µM | 0.0316 µM |  | 
AGGAAACAUGAGGAUCACCCAUGUAAGAUAUACACAGGAUAUGCGAAAAGAAACAAAGAAGCAGAAGGGUGGAAAA |  |  | 0.0351 µM | 0.0212 µM
ACACGACAUGAGGAUCACCCAUGUGAGGAUAUCGAUCUACACUAUGCCCAUAGUCUCUCGAGAAGGCACACUAA | 0.0306 µM | 0.0317 µM |  | 
AAUAAACUCACAGGAUAUAGCAUCGUCGGUAUGAACUUAAAGACGACGAUGCUAGAAGGGUGACCACAUGAGGAUCACCCAUGU |  |  | 0.903 µM | 0.114 µM
CUCUUGUCAGGAUAUCUUACAUAACAAUCGUAGUUACCAUUGGAGAAGGGACAUGAGGAUCACCCAUGUUAGCC | 0.0238 µM | 0.0465 µM |  | 
GAUAGUCCUGAGAAGGACAUGAGGAUCACCCAUGUGAUUAUACCAGUGCAAUGAAAGCACUGGAUGUAGGAUAUCAGGACUAUC | 0.0153 µM | 0.0961 µM |  | 
GUCAGUUCGUGAGGAUAUACAACACUGCUUCGGCAGUGUAUUAAGAUCACAUGAGGAUCACCCAUGUAGAAGGCACGAGCUGAU | 0.014 µM | 0.269 µM |  | 
GAUUUCUAAGGAUAUACUGAUGUUCCUAAGUCUAGCGGCUCACAUGAGGAUCACCCAUGUAGAAGGUGGAGGUU | 0.0278 µM | 0.0301 µM |  | 
AUUUUUUAUGUAGGAUAUGCUUGUGGUAAGAUAGCAGAAGGACAUGAGGAUCACCCAUGUUAAUGAUAGAGAUUUUAGGUUGGU | 0.0426 µM | 0.0692 µM |  | 
CCGGAAAUGAAGGAUAUAGGUGUCGAUAGACACCUAGAAGGUCAUACAUGAGGAUCACCCAUGUGUCCUACCGG | 0.0161 µM | 0.0306 µM |  | 
AAAGGACGAGGAUAUACAUGAGGAUCACCCAUGUAAAAAGCAUAAUAAAAUAACUUAUGUAGAAGGCGUCCAAA | 0.022 µM | 0.108 µM |  | 
UGGAUGUGGGUUCCACAUGAGGAUCACCCAUGUACCGAUGAGAGAAGGCGCGCUGGAUCACAGGGCGAGGAUAUCUACAUUCAA | 0.00606 µM | 0.0131 µM |  | 
CAGCACGGAAACAAAGUCUUCGGACAUGAGGAUCACCCAUGUGAGGAUAUGCCUACUAAAAGUAGGCAGAAGGCACGCGUGCUG | 0.0171 µM | 0.0626 µM |  | 
UCGCGGGAGCAGAAGGGAUAGGCCUAUUGUCGUGGAGUCUAAACUUAACAUGAGGAUCACCCAUGUCAGGAUAUGCCCACGCGA | 0.00989 µM | 0.0105 µM |  | 
AGAAACUACGAGAAGGACAUAUGGUACUUCAGAUACAUGAGGAUCACCCAUGUAGGAUAUCGUAGUUUCAGGAUCGUGAGAUCA | 0.00958 µM | 0.0426 µM |  | 
CACUGCAAUGUAGGAUAUCGACUGGAUAACAGUCGAGAAGGACAUGAGGAUCACCCAUGUACUUUGAGUGAAUAAUAAGCAGUG | 0.0165 µM | 0.0597 µM |  | 
AAAUUUAACGAAGGAUAUGGAUACAUGAGGAUCACCCAUGUUUAUUUUGUGAUCUUGUAUAAGUACCAGAAGGUCGUAUACAUA | 0.165 µM | 0.459 µM |  | 
GCUGUCGCAUGAGGAUAUGGUCAGCUUUGCUGACCAGAAGGCAUGUCAAUAGACAUGAGGAUCACCCAUGUAGUAAAGACAGCU |  |  | 0.375 µM | 0.0339 µM
CAUUAACAUGAGGAUCACCCAUGUGAGGAUAUGAUAUUACUAGGACGGCUGUAAUCAAUCAGAAGGCACAUCUU | 0.0204 µM | 0.0445 µM |  | 
GAGCGAAAGCUCAAUGUCGAUAGCAGAAGGACAUGAAAACAUGAAAAUACAUGAGGAUCACCCAUGUAGGAUAUGCUAUCGACU | 0.0067 µM | 0.0243 µM |  | 
CAAUUGGCACAGAAGGGUGACAUGAGGAUCACCCAUGUAGCGUGGCACUCAGGAGAAGCCACGCCACAGGAUAUGUGCGGGCAC |  |  | 0.0346 µM | 0.0416 µM
AAAAAAAAAACUGAGGAUAUCAGGGAUGGUACAUGAGGAUCACCCAUGUUGGCGGGCGAAGAAACUGAGAAGGCAGAAAAAAAAAA |  |  | 0.114 µM | 0.111 µM

Sequence | apparent Kd [1] | apparent Kd [2] | apparent Kd [3] | apparent Kd [4]
UUACAGUGCGGGUAGGAUAUGUAGGGUGGUACAUGAGGAUCACCCAUGUAUCCACCCUUCGACCGGCAGAAGGGCCUAUCACUGC |  |  | 0.0159 µM | 0.0136 µM
GUGGUCAGACAUGAGGAUCACCCAUGUGGAAUAAAUAAGGAAAAGGAUAUUCAAUAUAGGAUAUAGAAGAAGGUUUGGUUGGUG |  |  | 0.0744 µM | 0.0834 µM
UUUUACGUUUCGUAGCAGUGUCAUCGAGAAGGCCCUGACAUGAGGAUCACCCAUGUUGUUACAUGGGAGGAUAUCGAUGAUGGG |  |  | 0.0413 µM | 0.00693 µM
GCACAUUUGUAAGGAUAUACUACAUGAGGAUCACCCAUGUGCAUGGAGAUUGUAGAAGGUACAGCAAUAUUGAUUAACGUUAUA |  |  | 0.134 µM | 0.0772 µM
AAAAAAAAAGUAGAGGAUAUCCAAAUGGCUACAUGAGGAUCACCCAUGUGAAGAAAAGCACAUGAGGAGAAGGCUACAAAAAAAAA |  |  | 0.0267 µM | 0.0135 µM
GGGCUGUCAGGAUAUGGGUCUGGGUCUGAAAGGGCUCGGGCUCAGAAGGGACAUGAGGAUCACCCAUGUGGCCC | 0.0352 µM | 0.0364 µM |  | 
UUUUCUUUUGUGAGGAUAUACUUGUUUUUUUUUUUGUAGAAGGCACAUGAGGAUCACCCAUGUUUUCUUUUCUG | 0.0171 µM | 0.0194 µM |  | 
GUUCUUCCUGUAAGGAUAUCCAUGUAUCAAUGUAUGGAGAAGGUACAUGAGGAUCACCCAUGUCACCCGCGUUA | 0.0166 µM | 0.0398 µM |  | 
AGGACAAGGCAGAAGGGACAUGAGGAUCACCCAUGUACCGUGGUUCAGCAGUCAGGAUAUGCCAUAUGUAAACAUAUCGUAAGA | 0.0121 µM | 0.108 µM |  | 
GAGCUGUGAGGAUAUAAACCUGUGGGCUCAACCUAGCGGGUUUAGAAGGCACAUGAGGAUCACCCAUGUCCCAA | 0.026 µM | 0.262 µM |  | 
GACUGCUGAGGAUAUACAUGAGGAUCACCCAUGUGCUUCAGCAUCGAAAGAUGCAUUGGUAGAAGGUAGUAGUC | 0.0114 µM | 0.0201 µM |  | 
GAGUGGUGGAAAGGAUAUGCAUUGUUAUUCACUGUAGAAGGUUCUAACAUGAGGAUCACCCAUGUAGGACUAUUCCUGUGUUUU |  |  | 0.0133 µM | 0.0126 µM
GUGCGUGGCUAGGAUAUUGUGGAGUUUAGUCAGCGAGAAGGUGCCACAUGAGGAUCACCCAUGUGGUGUUGCUC | 0.0198 µM | 0.0217 µM |  | 
GCAGUGCCAGCGGUACUGCCUCUAGCAGAAGGGUGACGAGACAUGAGGAUCACCCAUGUAGAGACACAGGAUAUGCACCAGCUU |  |  | 0.142 µM | 0.00826 µM
UGAUCGAGAGAUCUUAGAUUCUGGUAGGAUAUACAUAUAGUAAUAUAGACAUGAGGAUCACCCAUGUAGAAGGACUAGAGUCUA | 0.0069 µM | 0.00865 µM |  | 
GGAUAGUGAGGAUAUCGAUGUUAGGAGGAGGAGGUAGGAGGCGAGAAGGCACAUGAGGAUCACCCAUGUAUGGU | 0.0318 µM | 0.0294 µM |  | 
AGAAAGGAAGGAUAUACAAGAAAGCUGGGCAACGUCUCAGAACAUGAGGAUCACCCAUGUAGAAGGUCCAGGAA | 0.0252 µM | 0.0343 µM |  | 
AUUAUUAAAGUGAGGAUAUCUAGAGCCUCGGCUCUAGAGAAGGCACAUGAGGAUCACCCAUGUCUCAAUUAUUA | 0.0191 µM | 0.0561 µM |  | 
AGUCCAGAAGGAUAUACAUAGGUGAAAAAAAAAAAAAAACUACAUGAGGAUCACCCAUGUAGAAGGUCUGGACA | 0.0935 µM | 0.046 µM |  | 
GUCAGCUAGUGAGGAUAUACAACACUGCUUCGGCAGUGUAUUAAGAUCACAUGAGGAUCACCCAUGUAGAAGGCACGAGCUGAU | 0.0138 µM | 0.273 µM |  | 
AAGUGCAUAGGAUAUAUAUGGAUAUACAUUUAUGUAGAACUACAUGAGGAUCACCCAUGUAGAAGGAUGCAAUA | 0.0215 µM | 0.0368 µM |  | 
UUUGAAUAAGUGAGGAUAUACUGUUAGUAAUGAUUGUAGAAGGUACAUGAGGAUCACCCAUGUUUAUUAUUUAU | 0.0218 µM | 0.0183 µM |  | 
AAUUUCAGAUGAGGAUAUUGACAUGAGGAUCACCCAUGUAUUUGGGAAUGUUUACUGAAUUCUUACGAGAAGGUAUACGAACUU | 0.296 µM | 0.2 µM |  | 
AAGUAGAUCCGAGGAUAUACAAAGUGGAAUCGCUACAUGAGGAUCACCCAUGUAGAAGGCGGAUCUACAGGUACUAAAGUACCA | 0.00801 µM | 0.0683 µM |  | 
GCUUUUCUAGCCAAGUGGUAGAGCGCAGAAGGCCAACAUGAGGAUCACCCAUGUAUAAAGAACAUGGAGGAUAUGCGUCACCUU |  |  | 0.0737 µM | 0.0065 µM
GGUACCUUUACAGGAUAUGCUAUCCUUUGGGUAGCAGAAGGGUGAUACAUGAGGAUCACCCAUGUGGUGCCAGGGCGUGAGCCC |  |  | 0.0932 µM | 0.313 µM
AAUUUACAUGAGGAUCACCCAUGUCAGGAUAUGGUUUUAUUUUUUUCUUUUUUUGAUUCCAGAAGGGACAGUUA | 0.148 µM | 0.0796 µM |  | 
